Measured values reported in ChEMBL document CHEMBL5120825, “The azulene scaffold from a medicinal chemist's perspective: Physicochemical and in vitro parameters relevant for drug discovery” (Eur J Med Chem, 2022).
In brackets after ≈: the same amount, converted by molar mass.

Assays:
[1] = Octanol-water partition coefficient, logD of the compound at pH 11 by HPLC analysis; type: physicochemical
[2] = Lipophilicity, logP of the compound; type: physicochemical; details: octanol/water
[3] = Aqueous solubility of the compound at pH 6.8 incubated for 24 hrs under shaking condition by LC-UV analysis; type: physicochemical; details: aqueous medium
Summary of the method: (§1)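 The highest concentration tested was 250 μM, so results are capped at that level. Values are reported in µg/ml.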

[4] = Octanol-water partition coefficient, logD of the compound at pH 2 by HPLC analysis; type: physicochemical
[5] = Aqueous solubility of the compound at pH 2.2 incubated for 24 hrs under shaking condition by LC-UV analysis; type: physicochemical; details: aqueous medium; summary of the method: as §1
[6] = Aqueous solubility of the compound at pH 4.5 incubated for 24 hrs under shaking condition by LC-UV analysis; type: physicochemical; details: aqueous medium; summary of the method: as §1
[7] = Metabolic stability in human liver microsomes assessed as hepatic blood flow at 1 uM preincubated with compound followed by NADPH addition by LC-MS/MS analysis; type: ADME, Microsome; details: read-out: QH
[8] = Permeability of the compound at pH 7.4 by PAMPA assay; type: ADME; details: read-out: permeability

Row | Compound | logD ([1]; read-out: logD) | logP ([2]; read-out: logP) | solubility thermodynamic at 24 h [3] [µg/mL] | logD ([4]; read-out: logD) | solubility thermodynamic at 24 h [5] [µg/mL] | solubility thermodynamic at 24 h [6] [µg/mL] | hepatic extraction ratio at 1 µM [7] | Papp [8] [×10⁻⁶ cm/s] | logD [1] | logP [2] | logD [4]
1 | O=C(NCc1cccnc1)c1ccc2[nH]cc(C(=O)c3ccccc3)c2c1 | 0.8 | 1.4 | < 1 | 0.8 | > 79 | 1 (≈ 2.81 µM) | 0.56 | 0.1 |  |  | 
2 | Cn1cc(C(=O)c2ccccc2)c2cc(C(=O)NCc3cccnc3)ccc21 | 0.9 | 2.1 | < 1 | 0.9 | 81 (≈ 219 µM) | 3 (≈ 8.12 µM) | < 0.23 | 1.7 |  |  | 
3 | COC(=O)c1ccc2ccc(C(=O)Nc3ccccc3)c-2cc1 | 4 | 3.8 | < 1 | 4 | < 1 | < 1 |  | 0.4 |  |  | 
4 | CN(C)C(=O)Cc1ccc2ccn(C)c2c1 | 1.7 | 1.7 | > 53 | 1.9 | > 54 | > 53 | < 0.23 | 7.6 |  |  | 
5 | COC(=O)c1ccc2c(ccn2C(=O)c2ccccc2)c1 | 4.4 | 4.4 | < 1 | 4.5 | < 1 | < 1 |  | 0.5 |  |  | 
6 | O=C(NCCc1c[nH]c2ccccc12)c1ccc2ccc(C(=O)c3ccccc3)c-2cc1 | 4.3 | 4.3 | < 1 | 4.4 | < 1 | < 1 | 0.69 | 0.03 |  |  | 
7 | Cn1cc(C(=O)c2ccccc2)c2cc(C(=O)NCCO)ccc21 | 1.6 | 1.3 | 45 (≈ 140 µM) | 1.6 | 53 (≈ 164 µM) | 66 (≈ 205 µM) | < 0.23 | 0.5 |  |  | 
8 | Cn1c(NC(=O)c2cccnc2)cc2ccccc21 | -0.1 | 1.3 |  | -0.1 | > 59 |  | 0.23 | 4.9 |  |  | 
9 | O=C(Cn1ccccc1=O)Nc1cc2ccccc2[nH]1 |  |  | > 67 |  | > 60 | > 67 | < 0.23 | 0.1 | 1 | 0.4 | 1
10 | COC(=O)c1ccc2c(C(=O)N(C)C)cn(C)c2c1 |  |  | 49 (≈ 188 µM) |  | 50 (≈ 192 µM) | > 52 | 0.82 | 4.2 | 1.9 | 1.4 | 1.9
11 | O=C(NCCO)c1ccc2[nH]cc(C(=O)c3ccccc3)c2c1 |  |  | 15 (≈ 48.6 µM) |  | 39 (≈ 126 µM) | 18 (≈ 58.4 µM) | 0.53 | 0.01 | 1.3 | 0.6 | 1.3
12 | O=C(NCCc1c[nH]c2ccccc12)c1ccc2[nH]cc(C(=O)c3ccccc3)c2c1 | 2.8 |  | 1 (≈ 2.45 µM) |  | < 1 | < 1 | 0.84 | < 0.01 |  | 2.8 | 3.3
13 | COC(=O)c1ccc2[nH]cc(C(=O)c3ccccc3)c2c1 | 2.5 |  | < 1 |  | < 1 | < 1 |  | 2.8 |  | 2.5 | 2.9
14 | COC(=O)c1ccc2c(C(=O)c3ccccc3)cn(C(=O)c3ccccc3)c2c1 | 5.2 | 5.2 | < 1 | 5.2 | < 1 | < 1 |  | 2.1 |  |  | 
15 | Cn1cc(C(=O)c2ccccc2)c2cc(C(=O)NCCc3c[nH]c4ccccc34)ccc21 | 3.5 | 3.5 | < 1 | 3.6 | < 1 | < 1 | 0.79 | 0.04 |  |  | 
16 | Cn1cc(C(=O)N2CCC(C(N)=O)CC2)c2ccccc21 | 0.4 |  | > 64 |  | > 71 | 44 (≈ 154 µM) | < 0.23 | 0.2 |  | 0.4 | 1.1
17 | Cn1c(NC(=O)Cn2ccccc2=O)cc2ccccc21 |  |  | 3 (≈ 10.7 µM) |  |  |  | < 0.23 | 3.3 | 1.5 | 1.1 | 1.5
